From ChEMBL document CHEMBL3817843, “Understanding Oxadiazolothiazinone Biological Properties: Negative Inotropic Activity versus Cytochrome P450-Mediated Metabolism” (J Med Chem, 2016)
Each block holds one compound with its values, some of them ahead of it.

Columns and labels:
[1] = tested on: Left cardiac atrium; assay: Negative inotropic activity in potassium depolarized guinea pig left atrium assessed as reduction in developed tension after 30 mins; assay type: functional; conditions: Cavia porcellus, 0.5 h
Outline: (§1)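 Guinea pig left atria electrically driven at 1 Hz. EC50 taken from log concentration−response curves by Litchfield and Wilcoxon probit analysis, n = 6−7. Not calculated when the maximum effect was below 50%.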

[2] = tested on: Left cardiac atrium; assay: Negative inotropic activity in potassium depolarized guinea pig left atrium assessed as reduction in developed tension at 50 uM after 30 mins; assay type: functional, Cavia porcellus; design: scale not given: the % may be the effect or the level left
[3] = tested on: Right cardiac atrium; assay: Negative chronotropic activity in potassium depolarized guinea pig right atrium assessed as reduction in atrial rate at 50 uM after 30 mins; assay type: functional, Cavia porcellus; design: scale not given: the % may be the effect or the level left
[4] = tested on: Aorta; assay: Vasorelaxant activity in potassium depolarized guinea pig aorta assessed as inhibition of calcium-induced contraction at 10^-4 M after 30 mins; assay type: functional, Cavia porcellus; design: scale not given: the % may be the effect or the level left
Outline: (§2)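 Guinea pig aortic strips depolarized with K+ (80 mM). Calcium-induced contraction measured; inhibition expressed as percent change from control, n = 3−5.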

[5] = tested on: Right cardiac atrium; assay: Negative chronotropic activity in potassium depolarized guinea pig right atrium assessed as reduction in atrial rate at 10^-5 M after 30 mins; assay type: functional, Cavia porcellus; design: scale not given: the % may be the effect or the level left
[6] = Relaxant activity in potassium depolarized guinea pig ileum longitudinal smooth muscle assessed as inhibition of calcium-induced contraction at 10^-4 M after 30 mins; assay type: functional, Cavia porcellus; design: scale not given: the % may be the effect or the level left
[7] = tested on: Right cardiac atrium; assay: Negative chronotropic activity in potassium depolarized guinea pig right atrium assessed as reduction in atrial rate at 10^-4 M after 30 mins; assay type: functional, Cavia porcellus; design: scale not given: the % may be the effect or the level left
[8] = tested on: Left cardiac atrium; assay: Negative inotropic activity in potassium depolarized guinea pig left atrium assessed as reduction in developed tension at 10^-5 M after 30 mins; assay type: functional, Cavia porcellus; design: scale not given: the % may be the effect or the level left
[9] = Relaxant activity in potassium depolarized guinea pig ileum longitudinal smooth muscle assessed as inhibition of calcium-induced contraction after 30 mins; assay type: functional, tissue-based; conditions: Cavia porcellus, 0.5 h
[10] = tested on: Aorta; assay: Vasorelaxant activity in potassium depolarized guinea pig aorta assessed as inhibition of calcium-induced contraction at 10^-6 M; assay type: functional, Cavia porcellus; design: scale not given: the % may be the effect or the level left
Outline: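 Guinea pig aortic strips depolarized with 80 mM K+, then contracted by calcium addition. The read-out is percent inhibition of the calcium-induced contraction, expressed as percent change from control, with n = 3–5.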

[11] = tested on: Left cardiac atrium; assay: Negative inotropic activity in potassium depolarized guinea pig left atrium assessed as reduction in developed tension; assay type: functional; conditions: Cavia porcellus; outline: as §1
[12] = tested on: Left cardiac atrium; assay: Negative inotropic activity in potassium depolarized guinea pig left atrium assessed as reduction in developed tension at 10^-5 M; assay type: functional, Cavia porcellus; design: scale not given: the % may be the effect or the level left
[13] = tested on: Left cardiac atrium; assay: Negative inotropic activity in potassium depolarized guinea pig left atrium assessed as reduction in developed tension at 10^-4 M after 30 mins; assay type: functional, Cavia porcellus; design: scale not given: the % may be the effect or the level left
[14] = tested on: Aorta; assay: Vasorelaxant activity in potassium depolarized guinea pig aorta assessed as relaxation of calcium-induced contraction; assay type: functional, tissue-based; conditions: Cavia porcellus; outline: as §2
[15] = Relaxant activity in potassium depolarized guinea pig ileum longitudinal smooth muscle assessed as inhibition of calcium-induced contraction at 50 uM after 30 mins; assay type: functional, Cavia porcellus; design: scale not given: the % may be the effect or the level left
[16] = tested on: Right cardiac atrium; assay: Negative chronotropic activity in potassium depolarized guinea pig right atrium assessed as reduction in atrial rate at 10^-6 M after 30 mins; assay type: functional, Cavia porcellus; design: scale not given: the % may be the effect or the level left
[17] = tested on: Aorta; assay: Vasorelaxant activity in potassium depolarized guinea pig aorta assessed as inhibition of calcium-induced contraction at 50 uM after 30 mins; assay type: functional, Cavia porcellus; design: scale not given: the % may be the effect or the level left; outline: as §2
[18] = Half life in human liver microsomes assessed as CYP-mediated compound degradation at 1 uM by LC-MS analysis
[19] = tested on: Liver microsome; assay: Stability in human liver microsomes at 1 uM after 2 to 60 mins by LC-MS analysis in absence of NADPH
[20] = target: Cytochrome P450 2D6 (Homo sapiens, UniProt P10635); assay: Inhibition of CYP2D6 in human liver microsomes using dextromethorphan as substrate after 10 mins by LC-MS analysis
Chain of Cytochrome P450 2D6 (P10635 whole entry): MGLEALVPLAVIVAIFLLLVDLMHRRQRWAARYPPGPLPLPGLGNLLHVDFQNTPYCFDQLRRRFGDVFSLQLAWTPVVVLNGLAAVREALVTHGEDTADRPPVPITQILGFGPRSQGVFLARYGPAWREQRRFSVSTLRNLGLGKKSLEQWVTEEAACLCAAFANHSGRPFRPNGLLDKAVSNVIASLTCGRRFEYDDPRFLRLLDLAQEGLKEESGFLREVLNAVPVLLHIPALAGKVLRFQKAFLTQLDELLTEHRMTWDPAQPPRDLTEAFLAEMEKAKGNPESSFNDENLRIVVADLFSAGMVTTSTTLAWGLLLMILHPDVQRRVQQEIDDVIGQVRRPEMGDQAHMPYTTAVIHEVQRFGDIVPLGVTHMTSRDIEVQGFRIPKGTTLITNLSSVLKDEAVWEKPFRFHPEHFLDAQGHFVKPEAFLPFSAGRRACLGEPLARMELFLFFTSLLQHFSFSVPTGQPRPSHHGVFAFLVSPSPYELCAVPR

[21] = target: T1, Cytochrome P450 3A4 (Homo sapiens, UniProt P08684); assay: Inhibition of CYP3A4 in human liver microsomes using midazolam as substrate after 4 mins by LC-MS analysis
T1 sequence (P08684 whole entry): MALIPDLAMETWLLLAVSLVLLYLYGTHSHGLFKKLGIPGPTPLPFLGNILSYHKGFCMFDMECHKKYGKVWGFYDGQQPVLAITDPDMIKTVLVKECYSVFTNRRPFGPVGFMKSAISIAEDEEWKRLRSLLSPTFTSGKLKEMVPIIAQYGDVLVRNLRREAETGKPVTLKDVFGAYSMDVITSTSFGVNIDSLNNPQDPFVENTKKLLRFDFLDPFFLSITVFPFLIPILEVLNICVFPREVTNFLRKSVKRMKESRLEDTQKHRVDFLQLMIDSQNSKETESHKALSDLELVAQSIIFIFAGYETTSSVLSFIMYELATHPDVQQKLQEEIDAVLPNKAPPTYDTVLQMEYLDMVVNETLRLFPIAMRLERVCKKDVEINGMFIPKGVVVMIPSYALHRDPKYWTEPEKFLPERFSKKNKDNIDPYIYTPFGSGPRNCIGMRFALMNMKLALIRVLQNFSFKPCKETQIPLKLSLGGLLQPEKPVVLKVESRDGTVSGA

[22] = target: Cytochrome P450 2C9 (Homo sapiens, UniProt P11712); assay: Inhibition of CYP2C9 in human liver microsomes using tolbutamide as substrate after 20 mins by LC-MS analysis
Chain of Cytochrome P450 2C9 (P11712 whole entry): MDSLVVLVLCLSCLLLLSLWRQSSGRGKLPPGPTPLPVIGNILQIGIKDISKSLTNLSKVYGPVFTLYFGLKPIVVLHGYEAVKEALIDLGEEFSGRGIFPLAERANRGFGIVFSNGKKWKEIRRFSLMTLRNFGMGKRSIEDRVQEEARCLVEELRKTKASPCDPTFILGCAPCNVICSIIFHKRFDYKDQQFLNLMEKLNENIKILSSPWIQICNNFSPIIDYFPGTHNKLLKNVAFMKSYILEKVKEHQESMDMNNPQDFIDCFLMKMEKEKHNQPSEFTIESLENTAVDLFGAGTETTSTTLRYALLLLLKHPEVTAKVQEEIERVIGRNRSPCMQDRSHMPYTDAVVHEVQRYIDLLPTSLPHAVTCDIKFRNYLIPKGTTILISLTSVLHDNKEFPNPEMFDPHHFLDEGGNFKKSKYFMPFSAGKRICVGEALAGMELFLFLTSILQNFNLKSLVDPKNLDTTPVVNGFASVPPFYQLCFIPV

[23] = target: T2, Cytochrome P450 1A2 (Homo sapiens, UniProt P05177); assay: Inhibition of CYP1A2 in human liver microsomes using phenacetin as substrate after 30 mins by LC-MS analysis
T2 sequence (P05177 whole entry): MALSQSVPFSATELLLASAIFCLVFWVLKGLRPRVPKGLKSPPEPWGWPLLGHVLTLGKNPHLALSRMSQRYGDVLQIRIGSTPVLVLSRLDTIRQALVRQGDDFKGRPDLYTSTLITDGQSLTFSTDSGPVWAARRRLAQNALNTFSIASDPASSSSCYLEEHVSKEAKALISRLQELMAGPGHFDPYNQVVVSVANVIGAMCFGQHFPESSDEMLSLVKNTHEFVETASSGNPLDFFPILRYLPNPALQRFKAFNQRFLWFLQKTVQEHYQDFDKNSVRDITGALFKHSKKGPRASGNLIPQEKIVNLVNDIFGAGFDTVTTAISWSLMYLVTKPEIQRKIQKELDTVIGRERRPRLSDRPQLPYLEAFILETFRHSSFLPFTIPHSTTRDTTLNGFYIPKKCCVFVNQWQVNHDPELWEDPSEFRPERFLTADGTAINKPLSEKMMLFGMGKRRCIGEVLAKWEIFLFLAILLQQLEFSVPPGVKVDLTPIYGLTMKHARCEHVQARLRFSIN

[24] = target: Cytochrome P450 2C19 (Homo sapiens, UniProt P33261); assay: Inhibition of CYP2C19 in human liver microsomes using (S)-mephenytoin as substrate after 40 mins by LC-MS analysis
Chain of Cytochrome P450 2C19 (P33261 whole entry): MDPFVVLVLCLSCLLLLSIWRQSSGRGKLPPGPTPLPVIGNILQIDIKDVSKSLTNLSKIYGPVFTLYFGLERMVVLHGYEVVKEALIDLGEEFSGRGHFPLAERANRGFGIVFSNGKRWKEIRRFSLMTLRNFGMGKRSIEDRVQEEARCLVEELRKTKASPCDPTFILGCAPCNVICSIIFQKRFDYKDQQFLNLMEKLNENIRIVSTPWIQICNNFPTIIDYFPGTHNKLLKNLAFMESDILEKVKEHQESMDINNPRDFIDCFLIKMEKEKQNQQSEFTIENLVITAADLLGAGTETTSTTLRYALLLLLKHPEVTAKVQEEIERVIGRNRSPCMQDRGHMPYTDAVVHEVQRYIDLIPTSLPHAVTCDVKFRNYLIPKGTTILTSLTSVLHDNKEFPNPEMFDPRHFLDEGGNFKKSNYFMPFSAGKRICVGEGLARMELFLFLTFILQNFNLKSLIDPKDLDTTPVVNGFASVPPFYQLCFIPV

[25] = target: T1, Cytochrome P450 3A4; assay: Inhibition of CYP3A4 in human liver microsomes using testosterone as substrate after 5 mins by LC-MS analysis
[26] = in vitro; conditions: human, liver microsomes
[27] = tested on: Left cardiac atrium; assay: Negative inotropic activity in potassium depolarized guinea pig left atrium assessed as reduction in developed tension at 5 uM after 30 mins; assay type: functional, Cavia porcellus; design: scale not given: the % may be the effect or the level left

Compound: COc1cccc(C2(OCC3CCCCC3)SC=C(C)n3c2noc3=O)c1 (configuration not stated)
EC50 [1]: 0.65 µM
Activity [2]: 83%
Activity [3]: 4%
Activity [4]: 20%

Compound: COc1ccccc1C1(O)SC=C(C)n2c1noc2=O (configuration not stated)
EC50 [1]: 0.93 µM
Activity [5]: 11%
Activity [2]: 94%
Activity [4]: 25%

Compound: COC(=O)C1=C(C)NC(C)=C(C(=O)OC)C1c1ccccc1[N+](=O)[O-] [NIFEDIPINE]
Activity [10]: 82%
EC50 [11]: 0.26 µM
Activity [12]: 97%

Compound: COc1ccc(C2(OCC3CCCCC3)SC=C(C)n3c2noc3=O)cc1 (configuration not stated)
EC50 [1]: 0.66 µM
Activity [13]: 80%
Activity [4]: 21%
Activity [7]: 3%

Compound: COc1ccc(CCN(C)CCCC(C#N)(c2ccc(OC)c(OC)c2)C(C)C)cc1OC (configuration not stated)
Activity [10]: 95%
IC50 [14]: 0.38 µM
EC50 [11]: 0.61 µM
Activity [12]: 84%

Compound: CC1=CSC(OC(C)C)(c2ccccc2)c2noc(=O)n21 (configuration not stated)
EC50 [1]: 1.19 µM
Activity [13]: 82%
Activity [15]: 97%
Activity [16]: 25%
Activity [4]: 39%
IC50 [9]: 4.82 µM

Compound: COc1cccc(C2(O)SC=C(C)n3c2noc3=O)c1 (configuration not stated)
Activity [17]: 10%
EC50 [1]: 0.49 µM
Activity [2]: 86%
Activity [3]: 16%

The next lines start with results.

EC50 [1]: 0.32 µM
IC50 [9]: 12.4 µM
Compound: COc1cccc(C2(OCC(F)(F)F)SC=C(C)n3c2noc3=O)c1 (configuration not stated)
Activity [6]: 95%
Activity [4]: 40%
Activity [7]: 9%
Activity [8]: 72%

half-life at 1 µM [18]: 13 min
Stability [19]: Stable
IC50 [20]: > 20 µM
EC50 [1]: 0.23 µM
IC50 [21]: > 20 µM
IC50 [22]: 11.8 µM
IC50 [23]: > 20 µM
IC50 [24]: 3.6 µM
IC50 [25]: > 20 µM
microsomal CLint at 1 µM [26]: 135 µL/min/mg
Compound: CCOC1(c2ccc(OC)cc2)Sc2ccccc2-n2c1noc2=O (configuration not stated)
Activity [4]: 11%
Activity [7]: 19%
Activity [8]: 73%

EC50 [1]: 0.41 µM
Compound: CC(C)OC1(c2ccccc2)Sc2ccccc2-n2c1noc2=O (configuration not stated)
Activity [2]: 69%
Activity [4]: 7%
Activity [7]: 13%

EC50 [1]: 0.14 µM
Compound: CCOC1(c2ccccc2OC)SC=C(C)n2c1noc2=O (configuration not stated)
Activity [5]: 29%
Activity [27]: 85%
Activity [4]: 28%

EC50 [1]: 0.064 µM
IC50 [9]: 3.53 µM
Compound: COc1cccc(C2(OC(C)C)SC=C(C)n3c2noc3=O)c1 (configuration not stated)
Activity [15]: 98%
Activity [2]: 84%
Activity [3]: 2%
Activity [4]: 36%

Stability [19]: Stable
IC50 [20]: > 20 µM
EC50 [1]: 0.21 µM
IC50 [22]: 19 µM
IC50 [23]: > 20 µM
IC50 [24]: 6.1 µM
IC50 [25]: > 20 µM
Compound: CCOC1(c2ccccc2)Sc2ccccc2-n2c1noc2=O (configuration not stated)
Activity [3]: 7%
Activity [4]: 14%
Activity [8]: 88%

half-life at 1 µM [18]: 23 min
Stability [19]: Stable
IC50 [20]: > 20 µM
EC50 [1]: 0.095 µM
IC50 [21]: > 20 µM
IC50 [22]: > 20 µM
IC50 [23]: > 20 µM
IC50 [24]: 17 µM
IC50 [25]: > 20 µM
IC50 [9]: 10.3 µM
microsomal CLint at 1 µM [26]: 76 µL/min/mg
Compound: COc1ccc(C2(OCC(F)(F)F)Sc3ccccc3-n3c2noc3=O)cc1 (configuration not stated)
Activity [6]: 66%
Activity [13]: 82%
Activity [4]: 6%
Activity [7]: 19%
